Source: PubChem
An excerpt weighted towards active compounds, which were near 2.2% of everything screened.
ASAP1 GAP inh: ASAP1 ArfGAP inhibition. 360,000 tested, 0.19% active. Q9ULH1. inhibition, % at 16.5 µM. ASAP1-stimulated ARF1 GTP hydrolysis, GDP FP detection; in the data active = inhibition above about 25%
Target sequence (Q9ULH1 325-724 limits assumed): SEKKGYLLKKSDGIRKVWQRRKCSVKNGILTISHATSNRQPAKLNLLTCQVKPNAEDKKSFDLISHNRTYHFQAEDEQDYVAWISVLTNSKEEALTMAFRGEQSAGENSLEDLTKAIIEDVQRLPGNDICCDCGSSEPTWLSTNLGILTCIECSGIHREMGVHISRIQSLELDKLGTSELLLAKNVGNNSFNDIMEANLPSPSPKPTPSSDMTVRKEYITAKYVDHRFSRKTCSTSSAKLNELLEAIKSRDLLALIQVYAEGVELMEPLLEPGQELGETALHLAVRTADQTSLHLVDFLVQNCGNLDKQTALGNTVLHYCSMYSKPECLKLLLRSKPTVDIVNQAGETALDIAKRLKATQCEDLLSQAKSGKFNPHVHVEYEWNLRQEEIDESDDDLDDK
V-ATPase pH: alters yeast V-ATPase proton transport. S. cerevisiae, pHLuorin cytosolic pH fluorescence. 350,000 tested, 0.37% active. response, % at 10 µM; in the data active = response mostly above about 7.3%, no sharp cut-off; inactive = mostly below about 5.4%; note: actives read high
ARFGAP1 inh: inhibitors of rat ARFGAP1 | Arfgap1-stimulated ARF1 GTP hydrolysis, GDP FP detection | inhibition, % at 16.5 µM | 360,000 tested, 0.26% active | AID 651572;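 active = inhibition above a per-plate limit, mean inhibition of low control wells plus 3 SD, cut at about 25% in these data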
Target sequence (Q62848 1-136 limits assumed): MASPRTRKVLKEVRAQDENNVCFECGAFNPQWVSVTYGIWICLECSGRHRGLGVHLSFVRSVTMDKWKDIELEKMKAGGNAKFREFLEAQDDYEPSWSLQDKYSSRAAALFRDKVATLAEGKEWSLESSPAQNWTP
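System: truncated rat Arfgap1 GAP domain / Medium: HEPES-based buffer, pH 7.5 / Also added: N-terminally truncated human ARF1-GTP substrate / Incubation: enzyme reaction 120 min at 25 °C after 20 min preincubation / Measured by: FP of antibody-bound GDP Alexa 633 tracer, ex 620/em 688 nm / Replicates: singlicate, each compound tested once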
Exocytosis inh: lytic granule exocytosis inhibition; 360,000 tested, 0.66% active; inhibition, % at 10 µM; TALL-104 LAMP-1 surface exposure, flow cytometry; cells stimulated with thapsigargin and PMA;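 active = inhibition above about 55%, limit read from the data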
CendR NRP1 mod: alters CendR peptide binding to human NRP-1; AID 602438; O14786; 360,000 tested, 0.85% active; FAM-RPARPAR peptide binding to NRP-1, fluorescence polarization; inhibition, % at 25 µM;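 active = inhibition or corrected inhibition above about 18%, plus a signal ratio from 0.5 to 1.5, limit read from the data, passing the limit was not always enough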
ASAP1 inh confirm: ASAP1 inhibition confirmed. ASAP1-stimulated Arf1 GTPase, GDP fluorescence polarization. 620 tested, 37% active. inhibition, % at 16.5 µM. shares compounds with ASAP1 GAP inh;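 active = mean inhibition over triplicates exceeds the hit threshold derived for the earlier primary screening run, cut at about 25% in these data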
Large screens that a line does not name were inactive (follow-up assays come after a bar, where shown).

O=C(O)c1ccc(CSc2ccccn2)cc1	none
COc1cc2cc(C(=O)N/N=C/c3ccccc3Cl)[nH]c2cc1OC	ASAP1 GAP inh 27.6, Exocytosis inh inconclusive | ASAP1 inh confirm 53.4
CCCc1cc(=O)[nH]c(SCC(=O)NC(=O)NC2CCCC2)n1	none
CN(C)CCCNC(=O)c1ccc(Oc2ccccc2)cc1	none
COc1cc(/C=C/C(=O)Nc2cc(C(F)(F)F)ccc2Cl)cc(OC)c1OC	ASAP1 GAP inh 25.0 | ASAP1 inh confirm inactive
O=C1CCn2c1c(O)c1ccccc1c2=O	ASAP1 GAP inh 37.3 | ASAP1 inh confirm inactive
O=C(Oc1ccc(Br)cc1)C1CCN(C2=NS(=O)(=O)c3ccccc32)CC1	ASAP1 GAP inh 24.7 | ASAP1 inh confirm inactive
COc1ccc(NC(=O)N(C)[C@H]2C[C@H]3c4[nH]c5c(-c6ccccc6)cccc5c4CCN3C(=O)[C@H]2[C@H](C)O)cc1	none (no result: V-ATPase pH, Exocytosis inh, CendR NRP1 mod)
CCOc1ccc(OCCNC2CCCC2)cc1	none
O=C(C1CCC(CNS(=O)(=O)c2ccccc2)CC1)N1CCCCC1 (centres undefined)	ASAP1 GAP inh 28.3 | ASAP1 inh confirm inactive
CCOc1cccc(N(C(=O)CNC(=O)c2ccco2)C(C(=O)NCC2CCCO2)c2ccccc2)c1 (centres undefined)	ASAP1 GAP inh 25.2 | ASAP1 inh confirm inactive
O=C(Cc1cccc([N+](=O)[O-])c1)Nc1ccc(C(=O)N2CCCCC2)cc1	none
C=CC[C@@H](CC(=O)N[C@@H](CO)Cc1ccccc1)C(=O)N[C@H](COC(=O)[C@@H](CC=C)Cc1ccc(F)cc1)Cc1c[nH]c2ccccc12	ASAP1 GAP inh 31.9 | ASAP1 inh confirm inactive
C=CCN(c1ccccc1OC)S(=O)(=O)c1cccc(C(=O)OCC(=O)N2CCOCC2)c1	ASAP1 GAP inh 76.5 | ASAP1 inh confirm inactive
O=C(CCc1ccccc1)NN1C(=O)C2C3C=CC(O3)C2C1=O (centres undefined)	none
C=CCn1c(O)c(N=Nc2ccccc2)c2ccccc21	none
O=c1[nH]c(Nc2ccc(F)cc2)cc2ccccc12	ASAP1 GAP inh 36.6, ARFGAP1 inh 42.8 | ASAP1 inh confirm 32.2
COc1cccc(C(=O)N2CCC[C@@H]2C(=O)N2CCC[C@@H]2C(=O)NCc2ccccc2)c1	none (no result: V-ATPase pH, Exocytosis inh, CendR NRP1 mod)
Cc1occc1-c1nnc(SCC(=O)NCc2cccs2)n1-c1ccc(F)cc1	ASAP1 GAP inh 26.3 | ASAP1 inh confirm inactive
CN(C(=O)c1cccc(NC(=O)Cc2cccc(NC(=O)C3CCN(C(=O)C4CCCCC4)CC3)c2)c1)C1CCC1	none
CCCCN(C(=O)c1c(C)noc1C)c1c(N)n(CCCC)c(=O)[nH]c1=O	none
COCCCNc1cc(C)nc2ccccc12	none
CCC1(c2ccc(F)cc2)NC(=O)N(CC(=O)Nc2cccc(S(=O)(=O)N3CCCC3)c2)C1=O (centres undefined)	none
CCc1cc(=O)oc2cc(OC(C)C(=O)O)c(Cl)cc12 (centres undefined)	ASAP1 GAP inh 27.0 | ASAP1 inh confirm inactive
O=C(Nc1nnc(Cc2ccccc2)s1)C1CCN(C(=O)c2ccco2)CC1	none
COC(=O)c1cc2c(c3c4cc(C)ccc4n(S(=O)(=O)c4ccc(OC)cc4)c13)C(=O)N(Cc1ccccc1OC)C2	none (no result: V-ATPase pH, Exocytosis inh, CendR NRP1 mod)
CCOc1ccc(CCNC(=O)CN2C(=O)NC(CCSC)C2=O)cc1OCC (centres undefined)	ASAP1 GAP inh 27.7 | ASAP1 inh confirm inactive
COc1ccc(-n2c(SCC(=O)Nc3ccc(NC(C)=O)cc3)nc3ccccc3c2=O)cc1	ASAP1 GAP inh 27.3 | ASAP1 inh confirm inactive
Cc1ccc(Nc2cc(C)c3c(O)cccc3n2)cc1C	ASAP1 GAP inh 29.9 | ASAP1 inh confirm inactive
COc1ccc(N(CC(=O)NCCSc2ccccn2)S(=O)(=O)c2ccccc2)cc1Cl	none
Cc1cc(C)n2nc(SCC(=O)N(CC(C)C)c3c(N)n(CC(C)C)c(=O)[nH]c3=O)nc2n1	none
CC1(C)CC(CCC(=O)Nc2ccc(S(N)(=O)=O)cc2)C(=O)O1 (centres undefined)	ASAP1 GAP inh 25.2 | ASAP1 inh confirm inactive
CCCCCCN1CCN(C2CN(Cc3cn(Cc4ccc(C(F)(F)F)cc4)nn3)S(=O)(=O)C2)CC1 (centres undefined)	none (no result: V-ATPase pH, Exocytosis inh, CendR NRP1 mod)
O=C(c1ccco1)[C@@H]1[C@@H]2C(=O)N(c3ccc(F)cc3)C(=O)[C@@H]2C2c3ccccc3C=CN21 (some centres undefined)	ASAP1 GAP inh 25.5 (no result: V-ATPase pH, Exocytosis inh, CendR NRP1 mod) | ASAP1 inh confirm inactive
N#C/C(=C\c1ccc([N+](=O)[O-])o1)c1nc2ccccc2[nH]1	ASAP1 GAP inh 29.2 (no result: V-ATPase pH, Exocytosis inh, CendR NRP1 mod) | ASAP1 inh confirm inactive
C#CCNC(=O)C[C@@H]1C[C@@]2(C(=O)OC)CCCCC=C2N(CCC2=CCCCC2)C1=O	none (no result: V-ATPase pH)
c1ccc(-c2nnc3n2-c2ccccc2SC3)cc1	none
CCN(CC)c1nc(N)c2c(N)nc(OC)cc2c1C#N	ASAP1 GAP inh 34.4 | ASAP1 inh confirm inactive
COC1=CC(=O)c2nc(Cl)ccc2C1=O	ASAP1 GAP inh 37.6, Exocytosis inh 85.8, CendR NRP1 mod 25.6 (no result: V-ATPase pH) | ASAP1 inh confirm inactive
O=C(NCC1CCN(C(=O)C(=O)c2cc3ccccc3o2)CC1)c1ccc2c(c1)OCCCO2	none (no result: V-ATPase pH, Exocytosis inh, CendR NRP1 mod)
COC(=O)C1=C(C)N(C)C(=NCc2ccccc2C(F)(F)F)NC1c1ccc(Cl)cc1 (centres undefined)	none (no result: V-ATPase pH, Exocytosis inh, CendR NRP1 mod)
CC(C)N1CCN(Cc2ccc(-c3ccccc3)cc2)CC1CCO (centres undefined)	none
Cc1cc(Nc2cc(Cl)nc(Sc3ccc(NC(=O)C4CC4)cc3)n2)n[nH]1	ASAP1 GAP inh 29.6 | ASAP1 inh confirm inactive
O=C(O)COc1ccccc1/C=N/NC(=O)Cc1csc(Nc2cccc(C(F)(F)F)c2)n1	ASAP1 GAP inh 36.5 | ASAP1 inh confirm inactive
OCC[C@@H]1C[C@H](O)[C@@H](O)[C@@]2(OCc3cc(Cl)ccc32)O1	ASAP1 GAP inh 24.9 | ASAP1 inh confirm inactive
COc1ccc(OC)c(C(C(=O)NC2CCCCC2)N(Cc2ccco2)C(=O)c2ccccn2)c1 (centres undefined)	ASAP1 GAP inh 26.4 | ASAP1 inh confirm inactive
Cc1cccc(C=NNc2cc(C)c3cccc(C)c3n2)n1	none (no result: V-ATPase pH, Exocytosis inh, CendR NRP1 mod)
N#Cc1cccc(NC(=O)CSc2ccc3c4c(cccc24)C(=O)c2ccccc2-3)c1	ASAP1 GAP inh 100.1 | ASAP1 inh confirm 111.4
C[C@H](CO)N1C[C@H](C)[C@H](CN(C)S(=O)(=O)c2ccc(C#N)cc2)OCc2cnnn2CCCC1=O	none
CC1CCN(C(=O)c2[nH]cnc2C(=O)N[C@@H](C)C(=O)OCc2ccccc2)CC1	ASAP1 GAP inh 24.9 | ASAP1 inh confirm inactive
OCCCNc1cc(-c2ccnc(Nc3cccc(Cl)c3)n2)ccn1	ASAP1 GAP inh 26.6 | ASAP1 inh confirm inactive
COc1cc2c3nnc(-c4ccc(F)cc4)c-3cn(Cc3cccc(C)c3)c2cc1OC	ASAP1 GAP inh 122.7 | ASAP1 inh confirm 181.0
CC1(C)Cc2nc3sc4c(=O)n(CC(=O)NCc5ccco5)cnc4c3cc2CO1	ASAP1 GAP inh 25.2 | ASAP1 inh confirm inactive
COCCNC(=O)CSc1ccc(C)cc1	none
Cc1onc(-c2ccccc2)c1C(=O)OCCOc1ccc([N+](=O)[O-])cc1[N+](=O)[O-]	none
